Source: PMC11178347 (Proteoglycan research, 2023)
“Also recorded” adds a separate entry of the source. Blank lines part the entries; values can stand above or below the substance they belong to. Ends that are not written are not given here.

Legend:
[1] = Peptide association with chondroitin sulfate; type: physicochemical; conditions: for Decrease in peptides associated per disaccharide / Percent Decrease in total peptide associated/GAG: with CS, before vs after 1 M NaCl and 8 M urea wash
Summary of the method: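 Chondroitin sulfate (10 mg/mL) reacted overnight at pH 4.5 with peptide (theoretical 16% disaccharide substitution) in 0.1 M MES/8 M urea/0.2 wt% NaCl, with EDC 0.5:1 per disaccharide or without EDC. Stopped at pH 8.5, tangential-flow filtered (10 kDa). Agitated 30 min in 1 M NaCl/8 M urea, spin-filtered (10 kDa) and water-exchanged three times. Peptide measured by A280 against standard curves, before and after wash.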

[2] = Circular dichroism secondary structure of GQLY variants; type: physicochemical; conditions: 1 mg/mL, pH 8.5 sodium borate buffer; for Antiparallel / Helix / Others / Parallel / Turn: CD far-UV 190-250 nm, BESTSEL; for Structure difference between variants by CD: SRR-hyd vs GSG-hyd
Summary of the method: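 Peptides at 1 mg/mL in pH 8.5 sodium borate buffer, quartz cell. Far-UV spectra 190–250 nm, baseline-corrected. Secondary-structure fractions fitted by least squares at each wavelength point, separating antiparallel β-sheet by twist angle and regular from distorted α-helix.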

[3] = SRR-hyd conjugation to GAG backbones; type: physicochemical; conditions: following salt washing
Summary of the method: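 Heparin, hyaluronic acid, chondroitin sulfate or dermatan sulfate (10 mg/mL) coupled to peptide with EDC (0.5:1 per disaccharide) in 0.1 M MES/8 M urea/0.2 wt% NaCl, pH 4.5, overnight. Quenched at pH 8.5, purified by tangential flow over a 10 kDa membrane, lyophilised. Peptide content from 280 nm absorbance using peptide standard curves, expressed per disaccharide (GAG mass divided by disaccharide mass).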

[4] = system: platelet adhesion to immobilized fibrillar collagen; assay: Inhibition of platelet adhesion to immobilized fibrillar collagen under flow; type: cell-based; conditions: even at high concentrations; human whole blood, 1000 s−1
Summary of the method: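 Flow channels coated with fibrillar type I collagen (100 μg/mL, 1 h, room temperature) and PBS-washed. Channels pre-incubated 1 h with test compound, or with its heparin or peptide component alone, at increasing concentrations, then flushed. Citrated human whole blood, pooled and used within 3 h, stained with Calcein-AM 30 min at 37 °C. Conjugate added to blood, perfused at 1000 s−1. Adherent platelets imaged by fluorescence and normalised to untreated control.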

platelet binding = conditions: ref Biran & Pond, 2017; Linhardt et al., 2008; cited from earlier work
collagen = conditions: ref unpublished studies; cited from earlier work

Decrease in peptides associated per disaccharide [1]: 1.1% | Percent Decrease in total peptide associated/GAG [1]: 15% | Antiparallel [2]: 25.6 | Helix [2]: 6.2 | Others [2]: 53.9 | Parallel [2]: 0 | Turn [2]: 14.3 | Structure difference between variants by CD [2]: minimal difference in their structure
Substance: GQLYKSILYGSGSG-hydrazide

Substance: dermatan sulfate [DS]
GQLY (SRR-hyd) conjugation supported by the GAG backbone [3]: same intermediate level of GQLY conjugation

GQLY (SRR-hyd) conjugation supported by the GAG backbone [3]: greatest GQLY conjugation
Substance: heparin
Platelet inhibition, in words [4]: no significant platelet inhibition | Platelet binding suppression (platelet binding): known to suppress platelet binding

Peptide association with CS, without EDC ([1]; absence of EDC, initial 10 kDa purification): equivalent | Decrease in peptides associated per disaccharide [1]: 5.7%
Substance: GQLYKSILYGSGSGSRR-NH2

Substance: chondroitin sulfate [CS]
GQLY (SRR-hyd) conjugation supported by the GAG backbone [3]: same intermediate level of GQLY conjugation

GQLY (SRR-hyd) conjugation supported by the GAG backbone [3]: least
Substance: hyaluronic acid [HA]

Decrease in peptides associated per disaccharide [1]: 5.2% | Percent Decrease in total peptide associated/GAG [1]: 32% | Antiparallel [2]: 21.8 | Helix [2]: 5.5 | Others [2]: 59.2 | Parallel [2]: 0 | Turn [2]: 13.5 | Structure difference between variants by CD [2]: minimal difference in their structure
Substance: GQLYKSILYGSGSGSRR-hydrazide
Peptide association with CS, with EDC ([1]; after EDC reaction, initial 10 kDa purification): significantly more peptide association when using the SRR-hyd variant compared to the GSG-hyd variant; also recorded: more SRR-hyd associated with CS compared to the SRR-amide variant

Substance: GQLYKSILY
Collagen binding (collagen): also binding to collagen
